For twelve compounds, IC50 results are on record in ChEMBL document CHEMBL1156677, “Oxoisoaporphine alkaloid derivatives: synthesis, DNA binding affinity and cytotoxicity” (Eur J Med Chem, 2008).

The structures appear in SMILES notation. pIC50: −log10 of the molar value.

Holding throughout (format): functional, cell-based
The test system of experiment [1] is NCI-H460. In words: Cytotoxicity against human NCI-H460 cells after 48 hrs by MTT assay. The conditions noted are these: NCI-H460, 48 h. Put shortly:
(§1)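 Cells in exponential growth were trypsinised, centrifuged at 180 × g for 3 min, resuspended at 5 × 10^4 cells/ml and seeded. After 48 h drug exposure, MTT (1 mg/mL) added for 4 h. Formazan dissolved in DMSO, OD read at 570 nm. Each dose run in triplicate. IC50 derived from mean OD and reported as the mean of three independent assays.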

The subject of experiment [2] is HepG2. Nature of the experiment: Cytotoxicity against human HepG2 cells after 48 hrs by MTT assay. The conditions noted are these: HepG2, 48 h. The method, boiled down: as §1
Background: Tetrazolium dyes change colour on reduction, which living cells bring about.

The test system of experiment [3] is MCF7. Nature of the experiment: Cytotoxicity against human MCF7 cells after 48 hrs by MTT assay. The settings on record: MCF7, 48 h. Put shortly: as §1

In general, pIC50 refers to the IC50 on a negative log10 scale, so that one unit is a factor of ten. Low values mean a high IC50, high ones a low IC50. With `CN(C)CCC(=O)Nc1ccc2c(c1)C(=O)c1cccc3ccnc-2c13`, the pIC50 in experiment [1] is 5.17; in experiment [2], 5.11; in experiment [3], 5.04.
Taken in the same sequence, the figures for `CN(C)CCCC(=O)Nc1ccc2c(c1)C(=O)c1cccc3ccnc-2c13` were 4.71, 4.53 and 4.94.
As for `O=C(CCNCCO)Nc1ccc2c(c1)C(=O)c1cccc3ccnc-2c13`, the pIC50 was 5.63 in experiment [1], 5.41 in experiment [2] and 5.37 in experiment [3].
With `Nc1ccc2c(c1)C(=O)c1cccc3ccnc-2c13`, the negative-log IC50 (pIC50) in experiment [1] is 4.45; in experiment [2], 4.71; in experiment [3], 4.69.
Taken in the same sequence, the figures for `O=C(CCN1CCCC1)Nc1ccc2c(c1)C(=O)c1cccc3ccnc-2c13` were 4.78, 5.09 and 5.10.
Consider `O=C(CCCN1CCCC1)Nc1ccc2c(c1)C(=O)c1cccc3ccnc-2c13`, for which the negative logarithm of the IC50 (pIC50) in experiment [1] was 5.04; in experiment [2] it was 4.89; in experiment [3], 4.56.
In the case of `CN(C)CC(=O)Nc1ccc2c(c1)C(=O)c1cccc3ccnc-2c13`, the pIC50 is 5.04 in experiment [1], 5.01 in experiment [2] and 4.76 in experiment [3].
Take `CN(C)CCNCCC(=O)Nc1ccc2c(c1)C(=O)c1cccc3ccnc-2c13`: the negative logarithm of the IC50 (pIC50) in experiment [1] was 4.52; in experiment [2], 4.68; in experiment [3], 4.55.
As for `O=C(CN1CCCC1)Nc1ccc2c(c1)C(=O)c1cccc3ccnc-2c13`, the pIC50 in experiment [1] is 5.68; in experiment [2] it was 5.09; in experiment [3], 4.93.
Taken in the same sequence, the figures for `CCN(CC)CCC(=O)Nc1ccc2c(c1)C(=O)c1cccc3ccnc-2c13` were 5.30, 4.92 and 4.90.
As for `O=C1c2ccccc2-c2nccc3cccc1c23`, the pIC50 in experiment [2] and in experiment [3] was under 4.00 in each case.
For `O=C(CCN1CCCCC1)Nc1ccc2c(c1)C(=O)c1cccc3ccnc-2c13`, the negative logarithm of the IC50 (pIC50) in experiment [1] is 5.37; in experiment [2], 5.20; in experiment [3], 5.29.
